# Key:
# Staphylococcus aureus [1] = test: Antimicrobial activity against Staphylococcus aureus ATCC 29213 after 18 to 24 hrs by alamar blue assay
# Escherichia coli = test: Antimicrobial activity against Escherichia coli ATCC […] after 18 to 24 hrs by alamar blue assay; format: functional; conditions: Escherichia coli; read-out: MIC
# Method in brief: (§1)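 Broth microdilution per NCCLS in Mueller-Hinton broth, 8-point twofold dilutions, 384-well format. Exponential-phase cells at 5 × 10^5 cells/ml incubated with compound 18–24 h at 37 °C, then 20% Alamar blue added and fluorescence read. MIC90 taken as the lowest concentration preventing at least 90% bacterial growth.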
# Staphylococcus aureus [2] = test: Antimicrobial activity against methicillin-resistant Staphylococcus aureus ATCC 33592 after 18 to 24 hrs by alamar blue assay; format: functional; conditions: Staphylococcus aureus, ATCC 33592; read-out: MIC
# Method in brief: (§2)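 Broth microdilution per NCCLS standard, Mueller-Hinton broth, 8-point twofold dilutions; exponentially growing cells at 5 10^5 cells/ml with compound, 18–24 h at 37 C; 20% Alamar blue added, fluorescence read; MIC90 taken as lowest concentration preventing at least 90% growth.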
# Bacillus subtilis = test: Antimicrobial activity against Bacillus subtilis ATCC 23857 after 18 to 24 hrs by alamar blue assay; format: functional
# Method in brief: as §1
# Staphylococcus aureus [3] = test: Antimicrobial activity against methicillin-resistant Staphylococcus aureus isolate NTUH4722 after 18 to 24 hrs by alamar blue assay; format: functional
# Method in brief: as §2
# Acinetobacter baumannii = test: Antimicrobial activity against Acinetobacter baumannii ATCC 49139 after 18 to 24 hrs by alamar blue assay; format: functional; conditions: Acinetobacter baumannii, ATCC 49139; read-out: MIC
# Method in brief: as §1
# Serratia marcescens = test: Antimicrobial activity against Serratia marcescens ATCC 14756 after 18 to 24 hrs by alamar blue assay; format: functional; conditions: Serratia marcescens, ATCC 14756; read-out: MIC
# Method in brief: as §1
# [4] = system: Stenotrophomonas maltophilia; test: Antimicrobial activity against Stenotrophomonas maltophilia ATCC 13637 after 18 to 24 hrs by alamar blue assay; format: functional; conditions: Stenotrophomonas maltophilia, ATCC 13637; read-out: MIC
# Method in brief: as §1
# Staphylococcus aureus [5] = test: Antimicrobial activity against oxacillin- and methicillin-resistant Staphylococcus aureus isolate Sa-OXA-R2 after 18 to 24 hrs by alamar blue assay; format: functional
# Method in brief: as §2
# Pseudomonas aeruginosa = test: Antimicrobial activity against Pseudomonas aeruginosa ATCC 25619 after 18 to 24 hrs by alamar blue assay; format: functional; conditions: Pseudomonas aeruginosa, ATCC 25619; read-out: MIC
# Method in brief: as §1
# [6] = system: Mycolicibacterium smegmatis; test: Antimicrobial activity against Mycobacterium smegmatis BCRC 11565 after 18 to 24 hrs by alamar blue assay; format: functional; conditions: Mycolicibacterium smegmatis, BCRC 11565; read-out: MIC
# Method in brief: as §1
SMILES,MIC (Staphylococcus aureus [1]),MIC (Escherichia coli),MIC (Staphylococcus aureus [2]),MIC (Bacillus subtilis),MIC (Staphylococcus aureus [3]),MIC (Acinetobacter baumannii),MIC (Serratia marcescens),MIC [4],MIC (Staphylococcus aureus [5]),MIC (Pseudomonas aeruginosa),MIC [6]
O=C(Nc1nnc(-c2ccc(Cl)cc2)o1)c1ccc(C(F)(F)F)cc1,3 µg/mL,> 256 µg/mL,1.5 µg/mL,0.5 µg/mL,1.5 µg/mL,> 256 µg/mL,> 256 µg/mL,> 256 µg/mL,1.5 µg/mL,> 256 µg/mL,0.5 µg/mL
O=C(Nc1cccc(Cl)c1)c1cc(Br)cc(Br)c1O,2 µg/mL,8 µg/mL,2 µg/mL,< 0.03 µg/mL,2 µg/mL,16 µg/mL,16 µg/mL,16 µg/mL,8 µg/mL,16 µg/mL,0.5 µg/mL
O=C(Nc1nnc(-c2ccccc2Cl)o1)c1cccc(C(F)(F)F)c1,1 µg/mL,> 256 µg/mL,0.5 µg/mL,0.5 µg/mL,2 µg/mL,> 256 µg/mL,> 256 µg/mL,> 256 µg/mL,0.5 µg/mL,> 256 µg/mL,0.5 µg/mL
CCCc1cc(O)nc(N2NC(C)=CC2NC(=O)c2ccccc2)n1 (stereo not drawn),2 µg/mL,> 256 µg/mL,8 µg/mL,0.25 µg/mL,8 µg/mL,> 256 µg/mL,> 256 µg/mL,> 256 µg/mL,8 µg/mL,> 256 µg/mL,0.25 µg/mL
O=C(Nc1nnc(-c2ccc(Br)cc2)o1)c1cccc(F)c1,2 µg/mL,> 256 µg/mL,0.5 µg/mL,0.5 µg/mL,0.5 µg/mL,> 256 µg/mL,> 256 µg/mL,> 256 µg/mL,0.5 µg/mL,> 256 µg/mL,0.5 µg/mL
O=C(Nc1nnc(-c2cccc(Br)c2)o1)c1ccc(F)cc1,3 µg/mL,> 256 µg/mL,1.5 µg/mL,0.5 µg/mL,1.5 µg/mL,> 256 µg/mL,> 256 µg/mL,> 256 µg/mL,1.5 µg/mL,> 256 µg/mL,0.5 µg/mL
CC(C)N1C(=O)/C(=C/c2ccc([N+](=O)[O-])o2)SC1=S,0.25 µg/mL,16 µg/mL,1 µg/mL,< 0.03 µg/mL,2 µg/mL,> 256 µg/mL,> 256 µg/mL,> 256 µg/mL,1 µg/mL,2 µg/mL,1 µg/mL
Cc1c(CC(=O)N[C@@H](C(=O)O)c2ccccc2)c(=O)oc2c(C)c3occ(-c4ccc(Cl)cc4)c3cc12,2.5 µg/mL,> 256 µg/mL,2.5 µg/mL,> 64 µg/mL,2.5 µg/mL,> 256 µg/mL,> 256 µg/mL,> 256 µg/mL,2.5 µg/mL,> 256 µg/mL,1 µg/mL
CSC[C@H](NC(=O)Cc1c(C)c2cc3c(-c4ccc(Cl)cc4)coc3c(C)c2oc1=O)C(=O)O,2.5 µg/mL,> 256 µg/mL,1.25 µg/mL,> 64 µg/mL,2.5 µg/mL,> 256 µg/mL,> 256 µg/mL,> 256 µg/mL,2.5 µg/mL,> 256 µg/mL,1 µg/mL
O=C(Nc1ccc(Cl)cc1)c1cc(Br)ccc1NS(=O)(=O)c1ccc(Cl)cc1,0.25 µg/mL,> 256 µg/mL,0.25 µg/mL,< 0.03 µg/mL,0.25 µg/mL,> 256 µg/mL,> 256 µg/mL,> 256 µg/mL,0.5 µg/mL,> 256 µg/mL,> 64 µg/mL
O=C1c2cc([N+](=O)[O-])cc3cc([N+](=O)[O-])cc(c23)C(=O)N1c1cccc2ccccc12,1.25 µg/mL,> 256 µg/mL,2.5 µg/mL,4 µg/mL,0.125 µg/mL,> 256 µg/mL,> 256 µg/mL,> 256 µg/mL,0.125 µg/mL,> 256 µg/mL,4 µg/mL
O=C1c2ccc([N+](=O)[O-])c3c([N+](=O)[O-])ccc(c23)C(=O)N1c1ccccc1,2.5 µg/mL,> 256 µg/mL,2.5 µg/mL,4 µg/mL,1.25 µg/mL,> 256 µg/mL,> 256 µg/mL,> 256 µg/mL,1.25 µg/mL,> 256 µg/mL,4 µg/mL
Cc1c(CC(=O)N2CCC[C@H]2C(=O)O)c(=O)oc2c(C)c3occ(-c4ccc(F)cc4)c3cc12,0.6 µg/mL,> 256 µg/mL,1.25 µg/mL,> 64 µg/mL,0.6 µg/mL,> 256 µg/mL,> 256 µg/mL,> 256 µg/mL,0.6 µg/mL,> 256 µg/mL,1 µg/mL
